Experimental data reported in ChEMBL document CHEMBL4680175, “Sulfonamide-based ring-fused analogues for CAN508 as novel carbonic anhydrase inhibitors endowed with antitumor activity: Design, synthesis, and in vitro biological evaluation” (Eur J Med Chem, 2020).

Key:
A549 = experiment: Antitumor activity against human A549/ATCC cells assessed as cell growth inhibition at 10 uM incubated for 48 hrs by sulforhodamine B assay; type: functional; settings: read-out: GI
Summary of the method: (§1)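 NCI Drug Evaluation Branch protocol: primary single-dose screen at 10 μM across a 57-line human cancer panel. Drug exposure is 48 h. Cell growth and viability are read by sulforhodamine B assay. Data are given as a mean graph of percent growth of treated cells and reported as percentage growth inhibition (GI%).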

HT-29 = experiment: Antitumor activity against human HT-29 cells assessed as cell growth inhibition at 10 uM incubated for 48 hrs by sulforhodamine B assay; type: functional; settings: read-out: GI; summary of the method: as §1
MDA-MB-468 [1] = experiment: Antiproliferative activity against human MDA-MB-468 cells measured after 48 hrs under normoxic condition by MTT assay; type: functional, cell-based; settings: MDA-MB-468, 48 h
Hs-578T = experiment: Antitumor activity against human HS 578T cells assessed as cell growth inhibition at 10 uM incubated for 48 hrs by sulforhodamine B assay; type: functional; settings: read-out: GI; summary of the method: as §1
HL-60(TB) = experiment: Antitumor activity against human HL-60(TB) cells assessed as cell growth inhibition at 10 uM incubated for 48 hrs by sulforhodamine B assay; type: functional; settings: read-out: GI
Summary of the method: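 Single-dose NCI-60-type screen of 57 human cancer cell lines at 10 μM under the NCI Drug Evaluation Branch protocol. Drugs exposed for 48 h; growth and viability read by sulforhodamine B assay. Data given as mean-graph percent growth of treated cells, expressed as percent growth inhibition.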

MDA-MB-468 [2] = experiment: Antiproliferative activity against human MDA-MB-468 cells measured after 48 hrs under CoCl2-induced hypoxic condition by MTT assay; type: functional, cell-based; settings: MDA-MB-468, 48 h
M14 = experiment: Antitumor activity against human M14 cells assessed as cell growth inhibition at 10 uM incubated for 48 hrs by sulforhodamine B assay; type: functional; settings: read-out: GI; summary of the method: as §1
MCF7 [3] = experiment: Antiproliferative activity against human MCF7 cells measured after 48 hrs under CoCl2-induced hypoxic condition by MTT assay; type: functional, cell-based; settings: MCF7, 48 h
MDA-MB-435 = experiment: Antitumor activity against human MDA-MB-435 cells assessed as cell growth inhibition at 10 uM incubated for 48 hrs by sulforhodamine B assay; type: functional; settings: read-out: GI; summary of the method: as §1
TK-10 = experiment: Antitumor activity against human TK-10 cells assessed as cell growth inhibition at 10 uM incubated for 48 hrs by sulforhodamine B assay; type: functional; settings: read-out: GI
Summary of the method: (§2)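 NCI one-dose screen: 57-cell-line panel exposed at 10 μM for 48 h, Drug Evaluation Branch protocol. Growth and viability read by sulforhodamine B; data given as percent growth inhibition from the mean-graph of percent growth of treated cells.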

NCI-H23 = experiment: Antitumor activity against human NCI-H23 cells assessed as cell growth inhibition at 10 uM incubated for 48 hrs by sulforhodamine B assay; type: functional; settings: read-out: GI; summary of the method: as §1
SK-MEL-28 = experiment: Antitumor activity against human SK-MEL-28 cells assessed as cell growth inhibition at 10 uM incubated for 48 hrs by sulforhodamine B assay; type: functional; settings: read-out: GI; summary of the method: as §1
ACHN = experiment: Antitumor activity against human ACHN cells assessed as cell growth inhibition at 10 uM incubated for 48 hrs by sulforhodamine B assay; type: functional; settings: read-out: GI; summary of the method: as §1
UACC-62 = experiment: Antitumor activity against human UACC-62 cells assessed as cell growth inhibition at 10 uM incubated for 48 hrs by sulforhodamine B assay; type: functional; settings: read-out: GI; summary of the method: as §2
SF-295 = experiment: Antitumor activity against human SF295 cells assessed as cell growth inhibition at 10 uM incubated for 48 hrs by sulforhodamine B assay; type: functional; settings: read-out: GI; summary of the method: as §1
A498 = experiment: Antitumor activity against human A498 cells assessed as cell growth inhibition at 10 uM incubated for 48 hrs by sulforhodamine B assay; type: functional; settings: read-out: GI; summary of the method: as §1
DU-145 = experiment: Antitumor activity against human DU-145 cells assessed as cell growth inhibition at 10 uM incubated for 48 hrs by sulforhodamine B assay; type: functional; settings: read-out: GI; summary of the method: as §1
OVCAR-4 = experiment: Antitumor activity against human OVCAR-4 cells assessed as cell growth inhibition at 10 uM incubated for 48 hrs by sulforhodamine B assay; type: functional; settings: read-out: GI; summary of the method: as §1
EKVX = experiment: Antitumor activity against human EKVX cells assessed as cell growth inhibition at 10 uM incubated for 48 hrs by sulforhodamine B assay; type: functional; settings: read-out: GI; summary of the method: as §1
Malme-3M = experiment: Antitumor activity against human MALME-3M cells assessed as cell growth inhibition at 10 uM incubated for 48 hrs by sulforhodamine B assay; type: functional; settings: read-out: GI; summary of the method: as §1
SW-620 = experiment: Antitumor activity against human SW620 cells assessed as cell growth inhibition at 10 uM incubated for 48 hrs by sulforhodamine B assay; type: functional; settings: read-out: GI; summary of the method: as §2
SNB-19 = experiment: Antitumor activity against human SNB-19 cells assessed as cell growth inhibition at 10 uM incubated for 48 hrs by sulforhodamine B assay; type: functional; settings: read-out: GI; summary of the method: as §1
Carbonic anhydrase 12 = Carbonic anhydrase 12 (Homo sapiens, UniProt O43570); experiment: Inhibition of recombinant human carbonic anhydrase 12 preincubated with enzyme for 15 mins by phenol red dye based stopped flow CO2 hydrase assay
SR = experiment: Antitumor activity against human SR cells assessed as cell growth inhibition at 10 uM incubated for 48 hrs by sulforhodamine B assay; type: functional; settings: read-out: GI; summary of the method: as §2
786-0 = experiment: Antitumor activity against human 786-0 cells assessed as cell growth inhibition at 10 uM incubated for 48 hrs by sulforhodamine B assay; type: functional; settings: read-out: GI; summary of the method: as §1
HCC 2998 = experiment: Antitumor activity against human HCC2998 cells assessed as cell growth inhibition at 10 uM incubated for 48 hrs by sulforhodamine B assay; type: functional; settings: read-out: GI; summary of the method: as §1
OVCAR-5 = experiment: Antitumor activity against human OVCAR-5 cells assessed as cell growth inhibition at 10 uM incubated for 48 hrs by sulforhodamine B assay; type: functional; settings: read-out: GI; summary of the method: as §1
MCF7 [4] = experiment: Antiproliferative activity against human MCF7 cells measured after 48 hrs under normoxic condition by MTT assay; type: functional, cell-based; settings: MCF7, 48 h
SK-OV-3 = experiment: Antitumor activity against human SK-OV-3 cells assessed as cell growth inhibition at 10 uM incubated for 48 hrs by sulforhodamine B assay; type: functional; settings: read-out: GI; summary of the method: as §1
HCT-15 = experiment: Antitumor activity against human HCT15 cells assessed as cell growth inhibition at 10 uM incubated for 48 hrs by sulforhodamine B assay; type: functional; settings: read-out: GI; summary of the method: as §1
UACC-257 = experiment: Antitumor activity against human UACC-257 cells assessed as cell growth inhibition at 10 uM incubated for 48 hrs by sulforhodamine B assay; type: functional; settings: read-out: GI; summary of the method: as §2
COLO 205 = experiment: Antitumor activity against human COLO205 cells assessed as cell growth inhibition at 10 uM incubated for 48 hrs by sulforhodamine B assay; type: functional; settings: read-out: GI; summary of the method: as §1

Sequence of Carbonic anhydrase 12 (O43570 whole entry): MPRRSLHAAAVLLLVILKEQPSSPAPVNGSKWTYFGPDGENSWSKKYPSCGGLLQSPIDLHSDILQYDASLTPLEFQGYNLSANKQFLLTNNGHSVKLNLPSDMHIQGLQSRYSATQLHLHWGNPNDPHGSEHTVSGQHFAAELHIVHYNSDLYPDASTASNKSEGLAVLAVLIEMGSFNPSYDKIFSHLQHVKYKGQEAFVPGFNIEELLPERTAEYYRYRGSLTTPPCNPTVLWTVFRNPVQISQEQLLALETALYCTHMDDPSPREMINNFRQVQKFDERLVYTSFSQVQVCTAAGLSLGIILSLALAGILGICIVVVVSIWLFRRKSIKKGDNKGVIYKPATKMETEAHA

Structure (SMILES) | inhibition of growth at 10 µM (A549) [%] | inhibition of growth at 10 µM (HT-29) [%] | inhibition of growth at 10 µM (Hs-578T) [%] | inhibition of growth at 10 µM (HL-60(TB)) [%] | inhibition of growth at 10 µM (M14) [%] | inhibition of growth at 10 µM (MDA-MB-435) [%] | inhibition of growth at 10 µM (TK-10) [%] | inhibition of growth at 10 µM (NCI-H23) [%] | inhibition of growth at 10 µM (SK-MEL-28) [%] | inhibition of growth at 10 µM (ACHN) [%] | inhibition of growth at 10 µM (UACC-62) [%] | inhibition of growth at 10 µM (A498) [%] | inhibition of growth at 10 µM (DU-145) [%] | inhibition of growth at 10 µM (OVCAR-4) [%] | inhibition of growth at 10 µM (EKVX) [%] | inhibition of growth at 10 µM (Malme-3M) [%] | inhibition of growth at 10 µM (SW-620) [%] | inhibition of growth at 10 µM (SNB-19) [%] | Ki (Carbonic anhydrase 12) [µM] | inhibition of growth at 10 µM (SR) [%] | further results
N#Cc1c(-c2ccc(Br)cc2)nc2c(/N=N/c3ccc(S(N)(=O)=O)cc3)c(N)nn2c1N | 32 | 57 | 55 | 62 | 59 | 44 | 27 | 36 | 37 | 29 | 28 | 35 | 67 | 39 | 29 | 42 | 56 | 38 | 0.0432 | 59 | IC50 (MDA-MB-468 [1]): 6.81 µM; IC50 (MDA-MB-468 [2]): 10 µM; IC50 (MCF7 [3]): 7.56 µM; inhibition of growth at 10 µM (SF-295): 38%; inhibition of growth at 10 µM (786-0): 30%; inhibition of growth at 10 µM (HCC 2998): 38%; inhibition of growth at 10 µM (OVCAR-5): 28%; IC50 (MCF7 [4]): 4.77 µM
Nc1nn2cc(-c3ccc(Br)cc3)[nH]c2c1/N=N/c1ccc(S(N)(=O)=O)cc1 | 51 | 34 | 54 | 36 | 61 | 46 | 50 | 30 | 32 | 76 | 47 | 83 | 47 | 43 | 21 | 64 | 48 | 26 | 0.0528 | 54 | inhibition of growth at 10 µM (SK-OV-3): 82%; inhibition of growth at 10 µM (HCT-15): 63%; inhibition of growth at 10 µM (UACC-257): 21%; inhibition of growth at 10 µM (COLO 205): 28%; inhibition of growth at 10 µM (786-0): 56%; inhibition of growth at 10 µM (HCC 2998): 33%; inhibition of growth at 10 µM (OVCAR-5): 24%
